Screens (PubChem BioAssay)
MT1-MMP act inh: inhibitors of human MT1-MMP activation | P50281 | HT1080 RFP-PRO-GFP cells, GFP/RFP ratio fluorescence, overnight; percent of plate control window, DMSO zero | GFP/RFP ratio change, % at 20 µM | 0.061% of 360,000 active | AID 651647;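 active = GFP/RFP ratio change of at least 30% with cell ATP level not reduced by more than half and red fluorescence within 50% of control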
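Test system: HT1080 RFP-PRO-GFP cells; Benchmarks: DMSO and RFP-L50D-GFP cell wells; Timing: cells overnight before dosing, compound overnight, 37 °C, 5% CO2; Compound: one 20 µM compound dose with 1% DMSO; Read-out: GFP/RFP fluorescence ratio.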
bovine MsrA act: activates bovine MsrA enzyme; 0.3% of 360,000 active; activation, % at 10.6 µM; purified bovine MsrA, absorbance read-out; in the data active = activation above about 7.5%;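 also: 0% = vehicle and 100% = reference activator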
SKN-1 inh: inhibitors of C. elegans SKN-1; C. elegans VP596 Pgst-4::GFP/RFP ratio, acrylamide-induced, 24 h; inhibition, % at 21.8 µM; 0.49% of 360,000 active; AID 624304;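 active = interference check ratio from 0.5 to 1.5 plus GFP to RFP signal ratio inhibition reaching or exceeding a fixed threshold, cut at about 30% in these data, passing the limit was not always enough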
pCIP destab: compounds decreasing mouse p/CIP protein stability; 0.01% of 290,000 active; Q05BA5; AID 1984; decrease of EGFP signal, % at 10 µM; F442A p/CIP-EGFP cells, EGFP fluorescence, 16 h;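 active = EGFP signal decrease of at least 30% at 10 µM or well 3 SD below plate mean, unless failing retest; inactive = the rest, including hits failing retest or dose response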
MsrA inhibitor: bovine MsrA inhibition; purified bovine MsrA, absorbance read-out; inhibition, % at 15.5 µM; 0.75% of 360,000 active; AID 651718; in the data active = inhibition above about 4.5%;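 also: 0% = vehicle wells with enzyme and 100% = reference inhibitor wells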
Numbers without * were called inactive; . = no result given. This is a sample that favours compounds with a hit; in the whole collection about 1.6% have one here.

SMILES	MT1-MMP act inh	bovine MsrA act	SKN-1 inh	pCIP destab	MsrA inhibitor
COC(=O)C1=C(C)NC(=S)NC1c1ccc(OC(=O)c2ccco2)cc1 (stereo not drawn)	1	-16	-7	-10	2
Cc1cc(N2CCN(CC(C)(C)O)C[C@H]2C)ccc1N1CCN(Cc2ccccc2)[C@@H](C)C1	.	.	.	.	-1
O=[N+]([O-])c1ccc(C=CC=Cc2ccccc2)cc1	-5	-4	10	.	0
Cc1cc(C)c(OCCOCCN2CCCC2)c(C)c1	2	-4	2	.	0
COc1ccc(-c2cc(=O)oc3cc(OCC(=O)N(C)C)ccc23)cc1	-8	-3	37*	-17	2
CC1Cc2cc(/C=C3/SC(N4CCC(C(N)=O)CC4)=NC3=O)ccc2O1 (stereo not drawn)	-5	-3	-5	-12	4.6*
O=[N+]([O-])c1cccc2ccc(/C=C/c3ccc(Cl)cc3)nc12	0	-6	39*	6	1
C=CC[C@]12C[C@@]3(O[C@H](c4ccc(C(F)(F)F)cc4)N=C3C[C@H](c3ccc(OC)cc3)[C@H]1C)N(Cc1ccncc1)C2=O	.	.	.	.	0
O=C(COC(=O)c1cccs1)Nc1cccc(S(=O)(=O)NC2=NCCCCC2)c1	-1	2	-11	-4	2
CCCCOc1ccc(C(=O)NC)cc1	0	-6	28*	4	0
Cc1noc(C)c1S(=O)(=O)N(C)C[C@@H]1OCc2cnnn2CCCC(=O)N([C@@H](C)CO)C[C@@H]1C	.	.	.	.	0
COc1ccc(S(=O)(=O)N2CC(C(=O)O)Oc3ccccc32)cc1 (stereo not drawn)	-3	-4	31*	-2	0
S=C1Nc2ccccc2CS1	10	-7	14	.	2
N#Cc1cc(-c2ccccc2)nn1-c1ccccc1	1	-1	35*	16	2
O=C(Nc1ccc2c(c1)OCO2)c1cccc(F)c1	-1	-2	40*	-2	0
C#Cc1cccc(Nc2nc(NCc3ccccc3)nc3ccsc23)c1	2	-4	-13	.	13*
Cc1cc(C)c(S(=O)(=O)NC2CCN(Cc3ccccc3)CC2)c(C)c1	1	-2	-2	-5	0
CCNC(=S)N/N=C/c1ccc(F)cc1	.	.	.	2	2
CCCCNC(=O)OCC(CC)NC(=O)OCC(C)C (stereo not drawn)	1	0	36*	1	1
CC(C)C[C@H](NC(=O)c1cccs1)C(=O)N1CCC[C@H]1C(=O)NCc1ccccc1	.	.	.	.	2
Cc1ccc(NC(=S)c2nc3ccccc3s2)cc1	1	-6	35*	1	0
O=C(N/N=C/c1cccc(Br)c1)c1ccc(Cn2cc(Br)cn2)o1	-3	3	-1	3	1
CCN(CC)Cc1c(C(=O)N/N=C/c2ccco2)nnn1-c1nonc1N	0	-10	-4	-9	3
COC(=O)C[C@@H]1C[C@H]2c3cc(NC(=O)Nc4ccccc4F)ccc3O[C@H]2[C@@H](CO)O1	.	.	.	.	0
COCc1cc(N2CCN(C(=O)OC(C)(C)C)C[C@H]2C)ccc1N1CCN(Cc2ccccc2)[C@H](C)C1	.	.	.	.	-1
SMILES	MT1-MMP act inh	bovine MsrA act	SKN-1 inh	pCIP destab	MsrA inhibitor
Cc1cc(NC(=O)CSc2nnc(-c3ccncc3)n2-c2ccc(F)cc2)no1	-1	1	42*	14	-1
Cc1cc(Br)cn2c(Cc3cccc(F)c3)c(-c3ccco3)nc12	.	.	.	.	0
CC(=O)N1CCN(c2ccc(NCc3ccccc3)cc2)CC1	9	0	38*	-7	1
Nc1ccc(F)c(CN2CCN(c3ncc(Cc4ccccc4)cn3)CC2)c1	.	.	.	.	1
Cc1nc(-c2ccc([N+](=O)[O-])cc2)sc1C(=O)O	4	-16	8	7	4.6*
O=C(N/N=C/c1cccc([N+](=O)[O-])c1)c1ccc2nc[nH]c2c1	0	-2	17	1	1
COc1cc2c(cc1OC)C(=O)C(c1ccc3c(c1)OCO3)CC2 (stereo not drawn)	-3	-1	19	.	1
Nc1nc2ccccc2n1/N=C/c1cccnc1	-4	-5	-4	.	2
Cc1cc2c(nc1C)CCCN2S(=O)(=O)c1c(C)noc1C	.	.	.	.	1
CCN1C(=O)/C(=C/N(C)c2ccccc2)OC1=S	-8	-4	36*	2	2
CCc1ccc2[nH]c(=O)c(CN(Cc3ccc(F)cc3)C(c3nnnn3CCN3CCOCC3)C(C)C)cc2c1 (stereo not drawn)	-17	8.6*	23	0	.
C[C@@H]1COc2cccc(N3CCCC3)c2S(=O)(=O)N1	.	.	.	.	0
COc1ccc(NC(=O)c2ccc3c(c2)OCO3)cc1Cl	2	-3	41*	13	0
O=C(/C=C/c1ccc(Cl)cc1Cl)Nc1ccc(CN2CCOCC2)cc1	-1	-3	47*	-3	1
O=C(Nc1ccc(C(=O)O)cc1)/C(=C/c1ccc2c(c1)OCO2)NC(=O)c1cccc(Br)c1	1	-12	6	9	4
Clc1ccc(-c2cc(CSc3ccccc3)on2)cc1	-1	-4	45*	3	2
O=C(NCc1ccccc1)[C@@H]1CCCN1C(=O)[C@H]1CCCN1C(=O)c1ccccc1F	.	.	.	.	0
CCc1sc(N(C(=O)Cc2ccccc2)c2cccc(F)c2)nc1-c1ccc(C)cc1	-1	-1	44*	-5	0
COC(=O)CC#C[C@H](C)[C@@H](NS(C)(=O)=O)C(C)(C)COCc1ccccc1	.	.	.	.	0
C[C@]12c3[nH]c4cc(-c5ccco5)ccc4c3CCN1C(=O)[C@@H](CC(=O)NCCc1ccccn1)C[C@@H]2C(=O)N1CCCCC1	-4	-12	-3	.	2
COc1ccc(/C=C(\C#N)C(=O)NCC2CCCO2)cc1OC (stereo not drawn)	2	-2	36*	-1	4
COc1cc(/C=C(\C#N)C(=O)NCC2CCCO2)ccc1OCC(N)=O (stereo not drawn)	-8	-2	6	-8	2
COc1cccc(C(c2sc3ncnn3c2O)N2CCc3ccccc3C2)c1 (stereo not drawn)	1	-3	-6	-2	0
Clc1cccc(Cl)c1/C=N/Nc1c(Cl)cncc1Cl	-3	-13	-15	0	0
CC1=C/C(=C(/c2ccc(O)c(C)c2)c2ccccc2S(=O)(=O)O)C=CC1=O	10	-2	16	.	1
COc1ccc(N2C(=O)c3n[nH]c(C(C)C)c3C2c2ccc(C)cc2)cc1 (stereo not drawn)	.	.	.	.	0
Cn1c(Cc2ccccc2)nnc1SCC(=O)Nc1ccc2c(c1)OCO2	2	-1	46*	-2	1
